The list is not random: actives were taken first. Their share in the collection is about 1.4%.
MT1-MMP act inh: blockers of MT1-MMP proenzyme processing, primary screen, HT1080 RFP-PRO-GFP cells, GFP/RFP fluorescence. Matrix metalloproteinase-14 (Homo sapiens), P50281. GFP/RFP ratio fluorescence, overnight; percent of plate control window, DMSO zero. GFP/RFP ratio change, % at 20 µM. 360,000 compounds, 0.061% hits;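 active = GFP/RFP ratio change of at least 30% with cell ATP level not reduced by more than half and red fluorescence within 50% of control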
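Assay system: RFP-PRO-GFP reporter HT1080 cells; read-out basis: GFP/RFP fluorescence ratio; benchmarks: DMSO wells and RFP-L50D-GFP cells; doses: 20 µM single dose, 1% DMSO; schedule: overnight cell settling, then overnight compound exposure, 37 °C, 5% CO2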
iPSC survival up: enhancers of single-cell hiPSC survival, primary screen, ATPlite luminescence | 100% = ROCK inhibitor wells, 0% = DMSO | survival enhancement, % at 20 µM | 360,000 compounds, 0.044% hits; in the data active = survival enhancement above about 18%;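 also: cells exposed to compounds for 16 hours before the ATP read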
SKN-1 block: suppressors of acrylamide-induced Pgst-4::GFP reporter in worms, primary screen, SKN-1 inhibitor project, whole organism, uHTS, GFP/RFP fluorescence ratio, strain VP596. C. elegans VP596 Pgst-4::GFP/RFP ratio, 24 h. inhibition, % at 21.8 µM. 360,000 compounds, 0.49% hits. AID 624304, 2012;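 active = interference check ratio from 0.5 to 1.5 plus GFP to RFP signal ratio inhibition reaching or exceeding a fixed threshold, cut at about 30% in these data, passing the limit was not always enough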
CendR NRP1 mod: modulators of CendR peptide binding to NRP-1, primary screen, biochemical, fluorescence polarization, uHTS; FAM-RPARPAR peptide binding to NRP-1; Neuropilin-1 (Homo sapiens), O14786; 360,000 compounds, 0.85% hits; inhibition, % at 25 µM;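 active = inhibition or corrected inhibition above about 18%, plus a signal ratio from 0.5 to 1.5, limit read from the data, passing the limit was not always enough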
Target sequence (O14786 whole entry, looked up): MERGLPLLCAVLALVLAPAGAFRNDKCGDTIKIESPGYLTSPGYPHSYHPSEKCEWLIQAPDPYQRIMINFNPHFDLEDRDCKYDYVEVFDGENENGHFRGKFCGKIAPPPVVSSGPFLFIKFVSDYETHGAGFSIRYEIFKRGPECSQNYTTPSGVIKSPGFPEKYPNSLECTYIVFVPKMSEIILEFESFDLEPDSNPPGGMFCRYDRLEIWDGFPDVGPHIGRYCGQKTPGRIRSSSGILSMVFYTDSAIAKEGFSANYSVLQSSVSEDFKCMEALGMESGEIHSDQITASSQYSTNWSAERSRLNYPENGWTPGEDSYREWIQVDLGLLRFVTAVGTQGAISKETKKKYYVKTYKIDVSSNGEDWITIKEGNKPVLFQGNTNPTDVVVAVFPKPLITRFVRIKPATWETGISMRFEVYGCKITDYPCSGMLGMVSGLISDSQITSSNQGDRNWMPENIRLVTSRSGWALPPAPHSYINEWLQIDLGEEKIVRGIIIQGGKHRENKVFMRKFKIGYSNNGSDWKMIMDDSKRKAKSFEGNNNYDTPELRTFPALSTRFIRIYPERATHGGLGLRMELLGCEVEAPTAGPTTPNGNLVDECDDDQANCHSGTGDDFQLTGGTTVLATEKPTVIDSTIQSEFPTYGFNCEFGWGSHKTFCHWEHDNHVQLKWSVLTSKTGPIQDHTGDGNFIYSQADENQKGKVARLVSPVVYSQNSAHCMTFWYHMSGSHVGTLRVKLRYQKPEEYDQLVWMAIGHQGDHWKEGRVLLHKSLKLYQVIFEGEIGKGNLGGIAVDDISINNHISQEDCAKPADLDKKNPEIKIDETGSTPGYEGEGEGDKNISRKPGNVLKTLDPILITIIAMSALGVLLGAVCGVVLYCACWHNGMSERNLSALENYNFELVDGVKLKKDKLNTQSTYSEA
Starred values were filed as active, the others as inactive; . = no result shown.

SMILES	MT1-MMP act inh	iPSC survival up	SKN-1 block	CendR NRP1 mod
Cc1cc(N2CCCC2=O)ccc1S(=O)(=O)NC1CCCCC1	0	0	11	21*
CCOc1ccc(N2CSC(=S)N(c3ccc(OCC)cc3)C2)cc1	2	-1	5	-15
Clc1ccc(N2CCN(c3ccnc(Cl)n3)CC2)cc1	6	0	57*	0
O=C(NCc1ccc(F)cc1)c1cccnc1C(=O)O	-1	1	11	27*
COC(=O)CCCC1=CC2=C(c3ccccc3)C(=O)C(C)(OC(=O)C3CCCC3)C(=O)C2=CN1CCN1CCOCC1 (stereo not drawn)	5	-3	13	17
CCc1ccccc1NC(=O)c1ccc(CN2CCC(Cc3ccccc3)CC2)cc1	4	-4	9	32*
O=C(CSc1nnc(Cc2ccccc2)n1Cc1ccccc1)NCc1ccco1	0	5	-4	30*
CCOC(=O)c1ccccc1NC(=O)C1=COCCO1	-8	0	31	-1
O=C1C2C3CC(C(Br)C3Br)C2C(=O)N1CC1CCCO1 (stereo not drawn)	5	1	10	-2
CN(C)c1cccc(C(=O)OCCNC(=O)c2cccc(S(=O)(=O)N3CCOCC3)c2)c1	-2	-1	-5	-10
CC1(C)CC(NC(=O)c2ccccn2)CC(C)(C)N1O	-1	5	19	-5
CC(C)C1COC(c2cccc3ccccc23)=N1 (stereo not drawn)	4	-1	37*	8
CNc1ncc(C(=O)c2ccc(F)cc2)s1	3	-2	11	12
c1ccc(CSc2nnc(-c3cccs3)o2)cc1	4	0	61*	-11
C[N+](C)(C)CCOP(=O)(O)OP(=O)([O-])OC[C@H]1O[C@@H](n2ccc(N)nc2=O)[C@H](O)[C@@H]1O	0	-2	4	-3
S=C(Nc1ccc2nsnc2c1)N1CCCCC1	-4	-2	14	7
CCOC(=O)C1(CCCc2ccccc2)CCN(C(=O)CCn2cncn2)CC1	3	0	3	0
COC(=O)C1=C(C)NC(=S)NC1c1ccc(OC(=O)c2ccco2)cc1 (stereo not drawn)	1	0	-7	4
CN(C(=O)COC(=O)c1ccc([N+](=O)[O-])cc1N)c1ccccc1	-5	2	-5	-132
CCC(c1nnnn1Cc1ccc2c(c1)OCO2)N1CCN(c2ccc(F)cc2)CC1 (stereo not drawn)	4	-2	36*	2
Cc1ccccc1OCCCN1C(=O)C(=O)c2cccc(C)c21	1	-2	-16	-1
C/C=C(/C)C(=O)O[C@@H]1c2c(ccc3ccc(=O)oc23)O[C@@H]1C(C)(C)OC(=O)/C(C)=C\C	3	-2	-10	-2
CCOc1cc(C(=O)NCCN2CCOCC2)cc(OCC)c1OCC	.	1	0	26*
CCOc1ccc2nc(Cl)c(C3CC(c4ccco4)=NN3S(C)(=O)=O)cc2c1 (stereo not drawn)	6	0	-7	-14
CC1CCCC(NC(=O)CSc2ncnc3ccccc23)C1C (stereo not drawn)	4	0	-13	-14
SMILES	MT1-MMP act inh	iPSC survival up	SKN-1 block	CendR NRP1 mod
Cc1nn(CCC#N)c(NC(=O)c2ccccc2)c1P(=O)(Nc1ccc(Br)cc1)N1CCOCC1 (stereo not drawn)	-3	-2	6	-3
O=C1CN(S(=O)(=O)c2cc(Cl)ccc2Cl)c2ccccc2N1	1	0	16	22*
O=C(NCc1ccc(F)cc1)C1CCN(S(=O)(=O)c2ccc(Br)s2)CC1	2	0	-1	30*
CC(=O)CSc1nnc(-c2ccc(S(=O)(=O)N3CCOCC3)cc2)n1C	2	0	14	0
COc1cc(NC(=O)c2cc(-n3cnnc3)ccc2Cl)cc(OC)c1	-1	-1	-1	3
CCOC(=O)N1CCN(c2ncnc3c2cnn3-c2ccc(OC)cc2)CC1	7	1	48*	7
C=CCNC(=O)CSc1nc2cc(C(=O)OCC)ccc2n1CC	3	-2	12	6
Cc1ccc(CNS(=O)(=O)c2ccc(-c3cnc(C4CC4)o3)cc2)cc1	1	0	7	21*
COc1cc(C(=O)c2c(C)c(CCC#N)n3ccccc23)cc(OC)c1OC	-2	5	-2	21*
COC(=O)c1ccc(Nc2cc(C)nc3ncnn23)cc1	-2	-2	37*	2
O=C1C=C(Nc2cccnc2)c2ccccc2C1=O	3	2	2	23
N#C/C(=C\c1ccc(OC(=O)c2ccc(Cl)s2)cc1)c1nc2ccccc2[nH]1	-60	0	6	39*
O=C(C=Cc1ccccc1)c1cc(Br)ccc1O	4	-2	43*	-4
N#CCCN(C(=O)COC(=O)CSc1ccc(Cl)cc1)c1ccccc1	0	0	3	-1
C=CCn1c(-c2ccccc2)ccc(C#N)c1=O	1	-2	65*	-4
COc1ccc(NC(=O)CSc2nc(-c3ccco3)nc3cc(=O)[nH]n23)cc1Cl	4	1	5	0
O=c1c(-c2ccc(Br)cc2)coc2c(CN3CCOCC3)c(O)ccc12	1	-1	35*	-1
O=C(NCCCn1ccnc1)c1ccc(Cl)c(S(=O)(=O)N2CCOCC2)c1	2	-2	1	35*
O=C(CNC(=O)c1cccs1)N=Nc1c(O)[nH]c2ccc([N+](=O)[O-])cc12	0	0	22	30*
Cc1ccc(-c2ccc(=O)n(Cc3cc(C)ccc3C)n2)cc1	4	0	-19	0
